As a reminder, the IC50 is the concentration needed to halve the response being measured. In general, GI50 refers to the concentration at which growth is held to half of that of the control.

Activity calls are given as the source filed them. No cut-off for these calls is given here.

This is an account of results in ChEMBL document CHEMBL3808299 (J Med Chem, 2016).

Assay [1] in a line: Inhibition of hedgehog pathway in mouse Shh-Light2 cells after 46 hrs by luciferase reporter gene assay. The conditions noted are these: Shh Light2, 46 h. It is filed as cell-based. For orientation: In a reporter assay the amount or activity of a reporter protein is the signal.
A short description of assay [2]: Inhibition of hedgehog pathway in mouse MERP MB cells assessed as downregulation of Gli1 mRNA expression after 48 hrs by qPCR method. The class given is cell-based. An outline of the steps: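 Primary medulloblastoma cells from Math1-Cre-ER;Ptc fl/fl mice were incubated with compound for 48 h. Gli1 mRNA was measured by qPCR. IC50 is the mean ± SEM of two separate experiments.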

Assay [3] concerns HUVEC. The experiment in a line: Antiangiogenic activity against HUVEC assessed as inhibition of total tube junctions at 1 uM after 16 hrs by inverted microscopy. The class given is functional, cell-based. The conditions noted are these: Homo sapiens. Summed up: (§1)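 HUVECs in M199 with 1% FBS and penicillin/streptomycin, 50,000 cells per well, on Matrigel diluted 1:1 with DMEM and set at 37°C. Cells attached for 20-30 min, then got DMSO, suramin (10 uM) or drug at 10, 1 or 0.1 μM for 16 h. Eight phase-contrast fields per well were imaged. Total tube length and junctions were scored relative to DMSO (100%). Each assay was repeated at least three times.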

The nature of assay [4]: Inhibition of hedgehog pathway in mouse C3H10T1/2 cells assessed as Gli1 mRNA expression at 1 uM after 24 hrs by qPCR method. It is filed as cell-based. Also noted: scale not given: the % may be the effect or the level left. The conditions noted are these: C3H 10T1/2. An outline of the steps: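 C3H10T1/2 mouse embryonic fibroblasts were stimulated with recombinant mouse Sonic Hedgehog (C25II) and co-treated with compound at 1 μM for 24 h. Endogenous Gli1 mRNA was measured by qPCR and expressed as % of the Hh-ligand-only control (100%).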
(In general: Real-time PCR tracks product formation cycle by cycle.)

In assay [5] the test system is HUVEC. Briefly: Antiangiogenic activity against HUVEC assessed as inhibition of total tube length at 1 uM after 16 hrs by inverted microscopy. It is filed as functional, cell-based. The following applies: Homo sapiens. Summed up:
as §1

In assay [6] the test system is HUVEC. The experiment in a line: Antiproliferative activity against HUVEC assessed as inhibition of VEGF induced cell proliferation after 72 hrs by MTS assay. The following applies: Homo sapiens. It is filed as functional. Summed up: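 HUVECs were seeded at 3,000 cells/well, attached overnight, then treated with varying drug concentrations. Metabolic activity was read with MTS/PMS after 72 h. GI50 is the mean ± SEM of at least two separate experiments run in triplicate.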
A general note: Tetrazolium assays rely on reduction of a dye to a coloured formazan, in cell work by metabolically active cells.

Assay [7] in a line: Inhibition of hedgehog pathway in mouse ASZ cells assessed as downregulation of Gli1 mRNA expression after 48 hrs by qPCR method. The class given is cell-based. An outline of the steps: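 ASZ murine BCC cells, whose Hh signaling is constitutively active through a heterozygous PTCH1 mutation, got no added agonist. They were treated with a concentration series for 48 h and Gli1 mRNA was quantified by qPCR. IC50 is the mean ± SEM of at least two separate experiments in triplicate.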

Assay [8] is described as follows: Inhibition of hedgehog pathway in mouse C3H10T1/2 cells assessed as downregulation of Gli1 mRNA expression after 24 hrs by qPCR method. It is filed as cell-based. The following applies: C3H 10T1/2, 24 h. An outline of the steps: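 Hh-ligand-stimulated C3H10T1/2 cells (recombinant mouse Sonic Hedgehog C25II) were exposed to a concentration series of compound for 24 h. Gli1 mRNA was read by qPCR. IC50 is the mean ± SEM of at least two separate experiments in triplicate.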

Assay [9] deals with HUVEC. The experiment in a line: Antiproliferative activity against HUVEC assessed as inhibition of VEGF induced cell proliferation using methyl-[3H]thymidine after 36 hrs. The class given is functional, cell-based. The conditions noted are these: Homo sapiens.
Assay [10] can be described thus: Antiproliferative activity against mouse MERP MB cells assessed as cell growth inhibition using methyl-[3H]thymidine after 48 hrs by liquid scintillation spectrophotometry. The class given is functional. The following applies: Medulloblastoma cell. Summed up: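 Primary MB cells isolated from Math1-Cre-ER;Ptc fl/fl (MERP) mouse tumours were cultured in vitro and exposed to compound for 48 h to measure proliferation. GI50 is the mean ± SEM of at least two separate experiments in triplicate.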

Turning to `CCC(C)n1ncn(-c2ccc(N3CCN(c4ccc(OCC5COC(Cn6cncn6)(c6ccc(Cl)cc6Cl)O5)cc4)CC3)cc2)c1=O` (stereo not given) [ITRACONAZOLE], the IC50 is 0.69 µM in [1]; 0.39 µM in [2]; 0.14 µM in [7]; 0.063 µM in assay [8]; 0.16 µM in assay [9]. The inhibition result in assay [3] and in assay [5] was “Active” throughout. Further, the Activity in [4] was 1.7%. Also, the GI50 amounted to 0.4 µM in assay [6] and 0.44 µM in assay [10].
